ChEMBL document CHEMBL5724801, “EUbOPEN Chemogenomics Library - Multiplex” (2024)
“And” between values parts separate entries of the source, which are not always exact repeats. Identical values can stand only once.

Tested on: HEK-293T
Test: Multiplex assay against HEK293T
Format: toxicity, cell-based
Conditions: human
Outline: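 Tubulin, mitochondrial-mass and membrane-permeability phenotypes are per cents of healthy-nucleus cells. Cells were gated by CellPathfinder machine learning into Hoechst high-intensity objects or normal cells, normal cells into healthy, pyknosed or fragmented nuclei, and pyknosed cells into mitotic or apoptotic. Before that, live cells stained at seeding with Hoechst33342, BioTracker Green Microtubule Cytoskeleton Dye, MitoTracker Red and Annexin V Alexa Fluor 680 were imaged on a CQ1 microscope at 37°C and 5% CO2 after compound addition.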

[1] = 12 h, 1 µM, compound concentration 1 uM
[2] = 12 h, 10 µM, compound concentration 10 uM
[3] = 24 h, 1 µM, compound concentration 1 uM
[4] = 24 h, 10 µM, compound concentration 10 uM
[5] = 48 h, 1 µM, compound concentration 1 uM
[6] = 48 h, 10 µM, compound concentration 10 uM

With `O=c1ccc2ccc(OCCCCN3CCN(c4cccc5sccc45)CC3)cc2[nH]1` [BREXPIPRAZOLE] the “Population Apoptotic (%)” value [1] was 44% and 42%, the “Population Fragmented Nuclei (%)” value [1] was 6% and 5% and the “Population Healthy Nuclei (%)” value [1] was 77% and 80%. The “Population Hoechst High Intensity Objects (%)” value [1] was 6%, the “Population Membrane Permeable-Phenotype (%)” value [1] was 0% and the “Population Mitochondria Different-Phenotype (%)” value [1] was 67% and 69%. The “Population Mitotic Cells (%)” value [1] was 55% and 57%, the “Population Normal (%)” value [1] was 93% and the “Population Pyknosed Nuclei (%)” value [1] was 15% and 14%. The “Population Tubulin-Different-Phenotype (%)” value [1] was 51% and 47%, the “Total Cell Count” value [1] was 392 and 354 and the “Population Apoptotic (%)” value [2] was 82% and 85%. The “Population Fragmented Nuclei (%)” value [2] was 17% and 10%, the “Population Healthy Nuclei (%)” value [2] was 43% and 66% and the “Population Hoechst High Intensity Objects (%)” value [2] was 66% and 41%. For the same compound, the “Population Membrane Permeable-Phenotype (%)” value [2] was 0%, the “Population Mitochondria Different-Phenotype (%)” value [2] was 97% and 100% and the “Population Mitotic Cells (%)” value [2] was 17% and 14%. The “Population Normal (%)” value [2] was 33% and 59%, the “Population Pyknosed Nuclei (%)” value [2] was 38% and 23% and the “Population Tubulin-Different-Phenotype (%)” value [2] was 81% and 62%. For the same compound, the “Total Cell Count” value [2] was 299 and 200, the “Population Apoptotic (%)” value [3] was 41% and 42% and the “Population Fragmented Nuclei (%)” value [3] was 10% and 4%. For the same compound, the “Population Healthy Nuclei (%)” value [3] was 73% and 87%, the “Population Hoechst High Intensity Objects (%)” value [3] was 8% and 2% and the “Population Membrane Permeable-Phenotype (%)” value [3] was 0%. For the same compound, the “Population Mitochondria Different-Phenotype (%)” value [3] was 51% and 52%, the “Population Mitotic Cells (%)” value [3] was 58% and 57% and the “Population Normal (%)” value [3] was 91% and 97%. For the same compound, the “Population Pyknosed Nuclei (%)” value [3] was 16% and 7%, the “Population Tubulin-Different-Phenotype (%)” value [3] was 36% and 35% and the “Total Cell Count” value [3] was 501 and 449. For the same compound, the “Population Apoptotic (%)” value [4] was 91% and 89%, the “Population Fragmented Nuclei (%)” value [4] was 12% and 10% and the “Population Healthy Nuclei (%)” value [4] was 37% and 59%. For the same compound, the “Population Hoechst High Intensity Objects (%)” value [4] was 68% and 46%, the “Population Membrane Permeable-Phenotype (%)” value [4] was 0% and the “Population Mitochondria Different-Phenotype (%)” value [4] was 100% and 98%. The “Population Mitotic Cells (%)” value [4] was 8% and 10%, the “Population Normal (%)” value [4] was 31% and 53% and the “Population Pyknosed Nuclei (%)” value [4] was 50% and 30%. The “Population Tubulin-Different-Phenotype (%)” value [4] was 66% and 57%, the “Total Cell Count” value [4] was 284 and 180 and the “Population Apoptotic (%)” value [5] was 49% and 48%. For the same compound, the “Population Fragmented Nuclei (%)” value [5] was 9% and 12%, the “Population Healthy Nuclei (%)” value [5] was 80% and 79% and the “Population Hoechst High Intensity Objects (%)” value [5] was 5% and 3%. For the same compound, the “Population Membrane Permeable-Phenotype (%)” value [5] was 0% and 1%, the “Population Mitochondria Different-Phenotype (%)” value [5] was 47% and 36% and the “Population Mitotic Cells (%)” value [5] was 50% and 51%. For the same compound, the “Population Normal (%)” value [5] was 94% and 96%, the “Population Pyknosed Nuclei (%)” value [5] was 10% and 7% and the “Population Tubulin-Different-Phenotype (%)” value [5] was 28% and 26%. For the same compound, the “Total Cell Count” value [5] was 679 and 644, the “Population Apoptotic (%)” value [6] was 93% and 89% and the “Population Fragmented Nuclei (%)” value [6] was 19% and 14%. For the same compound, the “Population Healthy Nuclei (%)” value [6] was 30% and 50%, the “Population Hoechst High Intensity Objects (%)” value [6] was 67% and 52% and the “Population Membrane Permeable-Phenotype (%)” value [6] was 0%. For the same compound, the “Population Mitochondria Different-Phenotype (%)” value [6] was 96% and 97%, the “Population Mitotic Cells (%)” value [6] was 6% and 10% and the “Population Normal (%)” value [6] was 32% and 47%. The “Population Pyknosed Nuclei (%)” value [6] was 50% and 34%, the “Population Tubulin-Different-Phenotype (%)” value [6] was 51% and 82% and the “Total Cell Count” value [6] was 269 and 170.

With `COCCNc1cc(NC(=O)N2CCCc3cc(CN4CCOCC4=O)c(C=O)nc32)ncc1C#N` the “Population Apoptotic (%)” value [1] was 8.39% and 10.83%, the “Population Fragmented Nuclei (%)” value [1] was 1.89% and 2% and the “Population Hoechst High Intensity Objects (%)” value [1] was 0% and 0.66%. The “Population Membrane Permeable-Phenotype (%)” value [1] was 0.45% and 0%, the “Population Mitochondria Different-Phenotype (%)” value [1] was 40% and 29.63% and the “Population Mitotic Cells (%)” value [1] was 91.61% and 89.17%. For the same compound, the “Population Normal (%)” value [1] was 100% and 99.34%, the “Population Pyknosed Nuclei (%)” value [1] was 38.65% and 80% and the “Total Cell Count” value [1] was 370 and 151. The “Population Apoptotic (%)” value [2] was 13.28% and 9.24%, the “Population Fragmented Nuclei (%)” value [2] was 3.21% and 5.33% and the “Population Hoechst High Intensity Objects (%)” value [2] was 0.71% and 0%. For the same compound, the “Population Membrane Permeable-Phenotype (%)” value [2] was 0.7% and 4.35%, the “Population Mitochondria Different-Phenotype (%)” value [2] was 34.27% and 17.39% and the “Population Mitotic Cells (%)” value [2] was 86.72% and 90.76%. The “Population Normal (%)” value [2] was 99.29% and 100%, the “Population Pyknosed Nuclei (%)” value [2] was 45.71% and 79.33% and the “Population Tubulin-Different-Phenotype (%)” value [2] was 22.38% and 30.43%. For the same compound, the “Total Cell Count” value [2] was 282 and 150, the “Population Apoptotic (%)” value [3] was 12.59% and 11.28% and the “Population Fragmented Nuclei (%)” value [3] was 1.33% and 4.05%. For the same compound, the “Population Hoechst High Intensity Objects (%)” value [3] was 0%, the “Population Membrane Permeable-Phenotype (%)” value [3] was 1.6% and 0% and the “Population Mitochondria Different-Phenotype (%)” value [3] was 19.15% and 9.09%. For the same compound, the “Population Mitotic Cells (%)” value [3] was 87.41% and 88.72%, the “Population Normal (%)” value [3] was 100% and the “Population Pyknosed Nuclei (%)” value [3] was 27.19% and 76.88%. For the same compound, the “Population Apoptotic (%)” value [4] was 27.05% and 20.97%, the “Population Fragmented Nuclei (%)” value [4] was 2.91% and 3.95% and the “Population Healthy Nuclei (%)” value [4] was 67.48% and 25.99%. The “Population Hoechst High Intensity Objects (%)” value [4] was 0.24% and 0%, the “Population Membrane Permeable-Phenotype (%)” value [4] was 1.44% and 0% and the “Population Mitochondria Different-Phenotype (%)” value [4] was 24.82% and 19.57%. For the same compound, the “Population Mitotic Cells (%)” value [4] was 72.95% and 79.03%, the “Population Normal (%)” value [4] was 99.76% and 100% and the “Population Pyknosed Nuclei (%)” value [4] was 29.61% and 70.06%. For the same compound, the “Population Tubulin-Different-Phenotype (%)” value [4] was 39.21% and 21.74%, the “Total Cell Count” value [4] was 413 and 177 and the “Population Apoptotic (%)” value [5] was 7.19% and 11.39%. The “Population Fragmented Nuclei (%)” value [5] was 2.68% and 2.4%, the “Population Healthy Nuclei (%)” value [5] was 85.58% and 59.62% and the “Population Hoechst High Intensity Objects (%)” value [5] was 0%. For the same compound, the “Population Membrane Permeable-Phenotype (%)” value [5] was 6% and 3.23%, the “Population Mitochondria Different-Phenotype (%)” value [5] was 14.96% and 30.65% and the “Population Mitotic Cells (%)” value [5] was 92.81% and 88.61%. The “Population Normal (%)” value [5] was 100%, the “Population Apoptotic (%)” value [6] was 11.67% and 18.75% and the “Population Fragmented Nuclei (%)” value [6] was 2.84% and 5.15%. For the same compound, the “Population Healthy Nuclei (%)” value [6] was 81.65% and 53.65%, the “Population Hoechst High Intensity Objects (%)” value [6] was 0% and the “Population Membrane Permeable-Phenotype (%)” value [6] was 4.91% and 4%. For the same compound, the “Population Mitochondria Different-Phenotype (%)” value [6] was 35.13% and 34.4%, the “Population Mitotic Cells (%)” value [6] was 88.33% and 81.25% and the “Population Normal (%)” value [6] was 100%. The “Population Pyknosed Nuclei (%)” value [6] was 15.5% and 41.2%.
